This note sets out measurements from ChEMBL document CHEMBL1125309, “Discovery of a novel class of orally active, non-peptide angiotensin II antagonists” (J Med Chem, 1992).

For experiment [1], the target named is T1, Type-1 angiotensin II receptor (Oryctolagus cuniculus, UniProt P34976).
T1 sequence (P34976 whole entry): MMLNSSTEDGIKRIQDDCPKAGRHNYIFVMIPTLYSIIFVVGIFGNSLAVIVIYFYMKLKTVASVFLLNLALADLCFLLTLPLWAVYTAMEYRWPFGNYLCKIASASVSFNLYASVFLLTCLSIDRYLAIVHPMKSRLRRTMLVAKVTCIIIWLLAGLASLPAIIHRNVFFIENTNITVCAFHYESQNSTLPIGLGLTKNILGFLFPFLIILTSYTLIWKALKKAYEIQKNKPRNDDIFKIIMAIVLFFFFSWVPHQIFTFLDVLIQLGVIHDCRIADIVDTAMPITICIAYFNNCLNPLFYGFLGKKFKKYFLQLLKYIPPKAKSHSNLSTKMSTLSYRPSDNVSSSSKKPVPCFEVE
The experiment in a line: Compound was evaluated for in vitro potency against angiotensin II receptor, type 1 in isolated rabbit aorta; value ranges from 8.08-8.22. Conditions: read-out: pA2 (converted). The essentials:
(§1)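 Isolated rabbit aortic ring preparation contracted with angiotensin II; concentration–response curves to AII run in the presence of antagonist; parallel rightward shifts analysed by Schild analysis to give pA2 and slope.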

Experiment [2] has as its target T2, Type-1 angiotensin II receptor B (Rattus norvegicus, UniProt P29089).
T2 sequence (P29089 whole entry): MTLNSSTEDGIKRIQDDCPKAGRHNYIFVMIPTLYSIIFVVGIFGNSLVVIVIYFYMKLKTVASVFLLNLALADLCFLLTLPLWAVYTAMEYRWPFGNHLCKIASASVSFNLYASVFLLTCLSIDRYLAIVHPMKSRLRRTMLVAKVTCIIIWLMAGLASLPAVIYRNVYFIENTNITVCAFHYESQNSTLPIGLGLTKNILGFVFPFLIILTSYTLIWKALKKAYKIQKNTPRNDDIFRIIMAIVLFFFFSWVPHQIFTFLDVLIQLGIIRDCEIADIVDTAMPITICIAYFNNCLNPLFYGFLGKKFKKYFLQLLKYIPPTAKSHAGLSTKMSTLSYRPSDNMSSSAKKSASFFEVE
Nature of the experiment: Compound was evaluated for binding affinity against angiotensin II receptor, type 1 in rat liver.

Experiment [3] concerns the target T1, Type-1 angiotensin II receptor. Nature of the experiment: Compound was evaluated for in vitro potency against Angiotensin II receptor, type 1 in isolated rabbit aorta; value ranges from 7.13-7.17. Conditions: read-out: pA2 (converted). The essentials: as §1
The target is the same in experiment [4]. The experiment in a line: Compound was evaluated for in vitro potency against Angiotensin II receptor, type 1 in isolated rabbit aorta; value ranges from 5.53-5.69. Conditions: read-out: pA2 (converted). The essentials:
as §1

For experiment [5] the target is unchanged. Nature of the experiment: Compound was evaluated for in vitro potency against angiotensin II receptor, type 1 in isolated rabbit aorta. The experiment is classed as tissue-based. Conditions: read-out: pA2 (converted). In short, it runs like this: as §1
The target of experiment [6] is T2, Type-1 angiotensin II receptor B. Nature of the experiment: Compound was evaluated for binding affinity against AT1 receptor in rat liver. The essentials: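 Displacement of [125I]saralasin from AT1 receptors in rat liver membranes; compounds tested at multiple concentrations as required; Ki derived from the binding curves.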
Experiment [7] concerns the target T1, Type-1 angiotensin II receptor. Nature of the experiment: Compound was evaluated for in vitro potency against AT1 receptor in isolated rabbit aorta; value ranges from 7.91-7.97. Conditions: read-out: pA2 (converted). In short, it runs like this: as §1
The target is the same in experiment [8]. Nature of the experiment: Compound was evaluated for in vitro potency against angiotensin II receptor, type 1 in isolated rabbit aorta; value ranges from 8.70-8.83. As to conditions: read-out: pA2 (converted). The essentials:
as §1

Molecules are shown by their SMILES.

Consider `CCCCN(Cc1ccc(-c2ccccc2-c2nnn[nH]2)cc1)c1nc(C)ccc1C(=O)O`, for which the Kb in experiment [1] was 8.32 nM. Moreover, affinity in experiment [2] was put at a Ki of 122 nM. Consider `CCCCc1ncc(C(=O)O)c(N(C)Cc2ccc(-c3ccccc3-c3nn[nH]n3)cc2)n1`, for which the Kb in experiment [3] was 74.1 nM. For `O=C(O)c1cncnc1NCc1ccc(-c2ccccc2-c2nn[nH]n2)cc1`, in experiment [4], the Kb was 2950 nM. In turn, `CCCCN(Cc1ccc(-c2ccccc2-c2nn[nH]n2)cc1)c1nc(C)ncc1C(=O)O` displayed a Ki in experiment [2] of 15.3 nM. Consider `CCCCN(Cc1ccc(-c2ccccc2-c2nn[nH]n2)cc1)c1ncccc1C(=O)O`, for which, in experiment [5], the Kb is 0.316 nM. As to `CCCCc1ncc(C(=O)O)c(NCc2ccc(-c3ccccc3-c3nn[nH]n3)cc2)n1`, the inhibition constant Ki in experiment [6] turned out to be 198 nM. For the same molecule, in experiment [7], the Kb was 12.3 nM. As to `CCCCN(Cc1ccc(-c2ccccc2-c2nnn[nH]2)cc1)c1ncncc1C(=O)O`, the Kb in experiment [5] is 0.117 nM. This molecule also yielded an inhibition constant Ki in experiment [2] of 3.13 nM. In turn, `CCCN(Cc1ccc(-c2ccccc2-c2nnn[nH]2)cc1)c1ncccc1C(=O)O` showed an inhibitory constant (Ki) in experiment [2] of 0.76 nM. On the same count and under the same terms, then `CCCN(Cc1ccc(-c2ccccc2-c2nn[nH]n2)cc1)c1nc(C)ncc1C(=O)O`, with 2.78 nM.

For `CCN(Cc1ccc(-c2ccccc2-c2nn[nH]n2)cc1)c1ncccc1C(=O)O`, the Kb in experiment [8] is 2 nM.

One may read the Ki as the dissociation constant of the complex between target and ligand, obtained from inhibition or displacement. Read a high Ki as weaker binding.
